Results from ChEMBL document CHEMBL3784976 (J Med Chem, 2016).
Converted amounts (≈) assume the structure as drawn. The source made the active and inactive calls. No cut-off for these calls is given here.

Legend:
Plasma [1] = assay: Unbound plasma concentration in Harlan Sprague-Dawley rat model of AITC-induced flinching at 1 mg/kg, po at 1 hr; type: ADME, organism-based; details: in vivo
Outline: (§1)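 Rats were given vehicle (2% HPMC/1% Tween-80) or compound orally at 1, 3, 10 or 30 mg/kg. After 1 h, 0.1% AITC was injected into one left ventral hind paw, and nocifensive flinching was recorded over the first minute. Unbound plasma concentration was measured at 1 h, n = 8 per dose. In vivo IC50/IC90 came from the exposure–response relationship across individual animals.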

[2] = target: Melanocortin receptor 4 (Homo sapiens) (UniProt P32245); assay: Displacement of [125I]NDP-a-MSH from human recombinant MC4 receptor expressed in CHO cells assessed as remaining radioligand binding at 10 uM after 120 mins by scintillation counting method relative to control; type: cell-based
Rattus norvegicus [3] = assay: Binding affinity to TRPA1 in Harlan Sprague-Dawley rat model of AITC-induced flinching at 30 mg/kg, po in presence of AITC; type: functional, organism-based
[4] = Solubility of compound in pH 7.4 phosphate buffered saline; type: physicochemical
[5] = Cmax in rat at 30 mg/kg, po; type: ADME, organism-based; design: dose 30 mg/kg, route oral; details: in vivo
Outline: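 Rat oral PK at 30 mg/kg (10 mg/kg for one analogue) in 1% Tween 80/2% HPMC/97% water with methanesulfonic acid, pH 2.2.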

[6] = target: Transient receptor potential cation channel subfamily A member 1 (Homo sapiens, UniProt O75762); assay: Agonist activity at human TRPA1 expressed in tetracycline-inducible T-REx expression system transfected CHO cells by 45Ca2+ uptake assay; type: cell-based
Plasma [7] = assay: Unbound plasma concentration in Harlan Sprague-Dawley rat model of AITC-induced flinching at 30 mg/kg, po at 1 hr; type: ADME, organism-based; details: in vivo; outline: as §1
[8] = target: Somatostatin receptor type 4 (Homo sapiens) (UniProt P31391); assay: Displacement of [125I]Tyr11-somatostatin-14 from human recombinant SST4 receptor expressed in CHO cells assessed as remaining radioligand binding at 10 uM after 120 mins by scintillation counting method relative to control; type: cell-based
[9] = target: Transient receptor potential cation channel subfamily V member 1 (Rattus norvegicus) (UniProt O35433); assay: Antagonist activity at rat TRPV1 assessed as inhibition of capsaicin-induced Ca2+ influx up to 10 uM preincubated for 2.5 mins followed by capsaicin addition measured for 1 min by luminescence assay
[10] = target: Substance-K receptor (Homo sapiens) (UniProt P21452); assay: Displacement of [125I]NKA from human recombinant NK2 receptor expressed in CHO cells assessed as remaining radioligand binding at 10 uM after 60 mins by scintillation counting method relative to control; type: cell-based
[11] = target: Alpha-2A adrenergic receptor (Homo sapiens) (UniProt P08913); assay: Displacement of [3H]RX-821002 from human recombinant adrenergic alpha2A expressed in CHO cells assessed as remaining radioligand binding at 10 uM after 60 mins by scintillation counting method relative to control; type: cell-based
[12] = target: Substance-P receptor (Homo sapiens) (UniProt P25103); assay: Displacement of [125I]-Substance P LYS3 from NK1 receptor in human U373MG cells assessed as remaining radioligand binding at 10 uM after 60 mins by scintillation counting method relative to control; type: cell-based; details: U-373MG ATCC
Rattus norvegicus [13] = organism: Rattus norvegicus; assay: Displacement of [35S]TBPS from GABA gated chloride channel in rat cerebral cortex assessed as remaining radioligand binding at 10 uM after 120 mins by scintillation counting method relative to control; type: tissue-based

Sequence of Alpha-2A adrenergic receptor (Homo sapiens) (P08913 whole entry): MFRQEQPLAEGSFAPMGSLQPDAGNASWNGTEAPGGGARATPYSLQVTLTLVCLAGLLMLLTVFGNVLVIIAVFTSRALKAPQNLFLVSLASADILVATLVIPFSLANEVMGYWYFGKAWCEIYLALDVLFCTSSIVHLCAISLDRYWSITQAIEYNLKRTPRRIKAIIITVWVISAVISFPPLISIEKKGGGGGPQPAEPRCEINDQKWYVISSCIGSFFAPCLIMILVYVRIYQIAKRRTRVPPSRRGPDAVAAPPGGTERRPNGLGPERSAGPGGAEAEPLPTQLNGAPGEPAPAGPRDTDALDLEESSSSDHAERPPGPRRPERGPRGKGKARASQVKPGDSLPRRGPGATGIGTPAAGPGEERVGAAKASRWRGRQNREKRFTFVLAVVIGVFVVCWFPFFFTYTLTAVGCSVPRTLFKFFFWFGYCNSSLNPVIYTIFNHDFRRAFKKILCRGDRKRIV
Sequence of Melanocortin receptor 4 (Homo sapiens) (P32245 whole entry): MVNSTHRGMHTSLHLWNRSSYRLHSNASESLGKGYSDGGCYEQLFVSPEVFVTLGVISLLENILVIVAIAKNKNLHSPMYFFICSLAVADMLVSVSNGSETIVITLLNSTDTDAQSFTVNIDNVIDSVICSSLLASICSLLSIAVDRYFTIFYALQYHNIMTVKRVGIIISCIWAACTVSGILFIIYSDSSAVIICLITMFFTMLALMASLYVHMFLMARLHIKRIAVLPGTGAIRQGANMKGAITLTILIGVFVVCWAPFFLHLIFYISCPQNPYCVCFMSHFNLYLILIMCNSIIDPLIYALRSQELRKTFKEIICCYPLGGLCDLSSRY
Sequence of Substance-K receptor (Homo sapiens) (P21452 whole entry): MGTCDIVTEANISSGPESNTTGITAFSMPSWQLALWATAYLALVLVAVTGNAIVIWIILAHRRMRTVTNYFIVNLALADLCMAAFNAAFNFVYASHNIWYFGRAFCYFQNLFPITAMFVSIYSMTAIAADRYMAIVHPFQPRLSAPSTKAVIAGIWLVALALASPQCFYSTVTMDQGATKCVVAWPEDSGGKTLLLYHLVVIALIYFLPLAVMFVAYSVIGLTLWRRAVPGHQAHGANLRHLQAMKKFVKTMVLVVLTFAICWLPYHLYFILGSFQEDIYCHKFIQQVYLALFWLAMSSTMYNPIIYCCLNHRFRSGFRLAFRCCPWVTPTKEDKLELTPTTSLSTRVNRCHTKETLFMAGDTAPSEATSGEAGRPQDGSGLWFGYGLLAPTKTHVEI
Sequence of Transient receptor potential cation channel subfamily A member 1 (O75762 whole entry): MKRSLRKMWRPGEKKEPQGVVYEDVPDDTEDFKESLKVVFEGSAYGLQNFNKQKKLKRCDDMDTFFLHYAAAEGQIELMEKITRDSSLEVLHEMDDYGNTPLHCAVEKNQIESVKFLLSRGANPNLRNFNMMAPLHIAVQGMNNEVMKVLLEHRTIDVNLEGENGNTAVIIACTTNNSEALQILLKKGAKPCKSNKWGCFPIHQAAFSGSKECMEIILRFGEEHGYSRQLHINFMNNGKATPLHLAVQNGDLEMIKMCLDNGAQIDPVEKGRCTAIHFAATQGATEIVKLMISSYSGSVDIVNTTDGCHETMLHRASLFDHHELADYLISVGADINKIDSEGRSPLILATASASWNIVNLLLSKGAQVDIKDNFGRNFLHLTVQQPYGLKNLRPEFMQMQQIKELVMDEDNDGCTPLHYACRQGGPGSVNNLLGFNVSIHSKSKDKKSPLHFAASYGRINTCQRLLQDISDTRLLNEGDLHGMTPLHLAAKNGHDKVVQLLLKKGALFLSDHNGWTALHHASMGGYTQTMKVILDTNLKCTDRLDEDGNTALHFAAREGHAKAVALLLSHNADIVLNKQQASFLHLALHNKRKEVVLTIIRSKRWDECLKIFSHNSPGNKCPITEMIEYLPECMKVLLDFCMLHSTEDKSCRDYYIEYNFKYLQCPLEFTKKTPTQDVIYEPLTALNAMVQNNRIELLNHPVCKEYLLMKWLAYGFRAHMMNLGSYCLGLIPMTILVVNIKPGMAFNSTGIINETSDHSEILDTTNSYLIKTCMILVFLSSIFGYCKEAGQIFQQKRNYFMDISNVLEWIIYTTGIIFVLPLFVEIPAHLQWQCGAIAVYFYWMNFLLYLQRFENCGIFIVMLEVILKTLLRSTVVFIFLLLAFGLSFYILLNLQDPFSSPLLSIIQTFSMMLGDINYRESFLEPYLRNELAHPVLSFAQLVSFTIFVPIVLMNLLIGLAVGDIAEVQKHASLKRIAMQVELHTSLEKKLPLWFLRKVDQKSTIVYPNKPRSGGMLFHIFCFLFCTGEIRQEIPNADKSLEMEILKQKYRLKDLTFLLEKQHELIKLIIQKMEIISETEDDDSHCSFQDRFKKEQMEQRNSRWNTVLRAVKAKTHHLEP
Sequence of Transient receptor potential cation channel subfamily V member 1 (Rattus norvegicus) (O35433 whole entry): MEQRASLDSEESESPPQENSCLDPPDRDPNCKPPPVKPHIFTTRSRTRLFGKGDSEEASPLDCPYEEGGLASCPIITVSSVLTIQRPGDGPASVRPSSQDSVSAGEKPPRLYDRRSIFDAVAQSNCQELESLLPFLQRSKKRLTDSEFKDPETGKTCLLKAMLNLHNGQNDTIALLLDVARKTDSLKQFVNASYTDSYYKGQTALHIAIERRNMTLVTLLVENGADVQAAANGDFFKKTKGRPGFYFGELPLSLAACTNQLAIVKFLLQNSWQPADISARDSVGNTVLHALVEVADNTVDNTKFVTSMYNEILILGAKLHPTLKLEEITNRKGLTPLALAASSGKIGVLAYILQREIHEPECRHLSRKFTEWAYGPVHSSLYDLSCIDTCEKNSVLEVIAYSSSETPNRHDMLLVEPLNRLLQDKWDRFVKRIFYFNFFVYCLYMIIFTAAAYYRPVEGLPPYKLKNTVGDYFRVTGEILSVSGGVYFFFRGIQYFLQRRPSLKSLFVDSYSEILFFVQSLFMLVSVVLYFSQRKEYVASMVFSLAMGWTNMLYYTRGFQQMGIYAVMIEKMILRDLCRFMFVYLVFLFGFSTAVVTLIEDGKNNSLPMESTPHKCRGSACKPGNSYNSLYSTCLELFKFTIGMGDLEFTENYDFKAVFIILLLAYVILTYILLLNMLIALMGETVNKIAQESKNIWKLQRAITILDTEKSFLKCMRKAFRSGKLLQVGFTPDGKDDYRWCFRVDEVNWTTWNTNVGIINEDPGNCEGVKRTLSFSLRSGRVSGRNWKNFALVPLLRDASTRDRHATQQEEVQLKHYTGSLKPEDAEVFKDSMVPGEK
Sequence of Substance-P receptor (Homo sapiens) (P25103 whole entry): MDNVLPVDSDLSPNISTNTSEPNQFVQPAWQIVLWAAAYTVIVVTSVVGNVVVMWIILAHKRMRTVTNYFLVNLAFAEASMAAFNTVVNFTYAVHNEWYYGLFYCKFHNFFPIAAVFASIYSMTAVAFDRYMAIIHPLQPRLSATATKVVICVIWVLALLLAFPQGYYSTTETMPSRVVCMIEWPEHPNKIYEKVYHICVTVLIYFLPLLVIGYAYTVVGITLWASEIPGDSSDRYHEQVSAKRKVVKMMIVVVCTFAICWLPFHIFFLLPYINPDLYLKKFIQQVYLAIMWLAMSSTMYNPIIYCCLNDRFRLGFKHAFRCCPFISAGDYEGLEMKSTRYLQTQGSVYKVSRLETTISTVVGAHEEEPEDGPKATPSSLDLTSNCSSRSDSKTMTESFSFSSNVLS
Sequence of Somatostatin receptor type 4 (Homo sapiens) (P31391 whole entry): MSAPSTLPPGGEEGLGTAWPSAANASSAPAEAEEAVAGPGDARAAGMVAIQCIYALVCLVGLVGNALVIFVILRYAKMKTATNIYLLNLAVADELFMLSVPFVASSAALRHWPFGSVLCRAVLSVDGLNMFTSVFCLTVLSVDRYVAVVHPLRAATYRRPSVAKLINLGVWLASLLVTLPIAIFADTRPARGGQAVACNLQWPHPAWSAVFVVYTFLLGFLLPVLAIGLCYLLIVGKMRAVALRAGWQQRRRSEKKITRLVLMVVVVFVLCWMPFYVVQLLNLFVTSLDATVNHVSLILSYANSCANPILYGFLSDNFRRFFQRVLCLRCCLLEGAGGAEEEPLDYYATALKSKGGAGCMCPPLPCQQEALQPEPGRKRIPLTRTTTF

Cp(f) (Plasma [1]): 0.051 µM | Activity [2]: > 77% | solubility [4]: 226 µM (≈ 83.8 µg/mL) | Cmax [5]: 7.5 µM | EC50 [6]: > 40 µM | Cp(f) (Plasma [7]): 2.2 µM | Activity [8]: > 77% | inhibition [9]: inactive | Activity [10]: > 77% | Activity [11]: > 77% | Activity [12]: > 77% | Activity (Rattus norvegicus [13]): > 77%
Compound: Cn1cnc2ncn(Cc3nc(CCc4ccc(Cl)cc4)no3)c(=O)c21
Activity (Rattus norvegicus [3]): Active
